Screening data: PubChem BioAssay, Sanford-Burnham Center for Chemical Genomics
Gli-Sufu block: antagonists of Gli-Sufu signaling | inhibition, % at 5 µM | Sufu-KO-LIGHT fibroblasts, Gli luciferase reporter luminescence | actives 0.74% (n = 340,000);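 active means inhibition above about 55%, limit read from the data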
H9c2 TAG inh: triacylglycerol accumulation inhibition | H9c2 cells, Nile Red lipid (TAG) fluorescence; cells loaded with 200 µM oleic acid | inhibition, % at 12.5 µM | actives 0.66% (n = 230,000) | AID 651582;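 active means pattern-corrected inhibition of lipid staining of at least 50% with the nuclear-stain viability signal not falling by more than 50%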
iPSC survival up: enhancers of human iPSC single-cell survival | hiPSC single-cell survival, ATPlite luminescence; 100% = ROCK inhibitor wells, 0% = DMSO | survival enhancement, % at 20 µM | actives 0.044% (n = 360,000) | AID 602274; in the data active means survival enhancement above about 18%;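 further: cells exposed to compounds for 16 hours before the ATP read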
Lipid droplet: modulators of hepatic lipid droplet formation; AML12 mouse hepatocytes, oleate lipid droplets, BODIPY imaging; inhibition, % at 6.5 µM; actives 0.4% (n = 240,000); AID 1656;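 active means lipid droplet intensity inhibited by at least 50%, with more than 500 cells counted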
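Technique: fluorescence imaging, 20x objective, two fields per well / Assay system: AML12 hepatocytes (mouse) / Measure: % inhibition of lipid droplet signal / Doses: 6.5 µM single-point dosing / Incubation: overnight exposure / Reagent: 100 µM oleic acid challenge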
697 NFkB inh: lowers PMA/ionomycin-induced NF-kB signal in 697 B cells. 697 B-cell NF-kB luciferase reporter, 16 h. inhibition, % at 4 µM. actives 0.33% (n = 330,000); in the data active means inhibition above about 35%
Jurkat NFkB inh: lowers PMA/ionomycin-induced NF-kB signal in Jurkat cells; AID 435003; actives 0.53% (n = 330,000); PMA/ionomycin-induced NF-kB luciferase reporter, luminescence; inhibition, % at 4 µM; in the data active means inhibition above about 50%
Jurkat NFkB conf: inhibitors of the PMA/ionomycin-induced NF-kB reporter in Jurkat cells, retest | AID 435020 | shares compounds with Jurkat NFkB inh | inhibition, % at 4 µM | Jurkat NF-kB luciferase, 16 h | actives 27% (n = 2,700);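 active means inhibition reaching about 45% at 4 µM in either replicate, limit read from the data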
Each line names hits and unclear results; the compound was inactive in the other large screens (follow-up assays come after a bar, where shown). Rows were chosen to be rich in hits. Some 1.8% of all compounds tested hit in one or more screens of this group.

Cn1nc(-c2ccccn2)nc2c(=O)n(C)c(=O)nc1-2	Jurkat NFkB inh 56 | Jurkat NFkB conf 95
CC(C)C(=O)N[C@H]1CCC2C3CC=C4C[C@@H](O)CC[C@]4(C)C3CC[C@@]21C (stereo partly specified)	none (no result: Lipid droplet)
CCSc1nnc(NC(=O)c2cccc(OCc3c(C)noc3C)c2)s1	none
COc1cc(/C(C)=N/NC(=S)NC(C)C)cc(OC)c1OC	none
Cc1ccc(NC(=O)c2cc(CC(C)C)nc3ccccc23)cc1	none (no result: H9c2 TAG inh)
O=C(N/N=C/c1ccccn1)c1cccs1	none
Cc1ccc2nc(/C(C#N)=C\c3ccc([N+](=O)[O-])o3)[nH]c2c1	Jurkat NFkB inh 59 (no result: Gli-Sufu block, H9c2 TAG inh, Lipid droplet) | Jurkat NFkB conf inactive
COC(=O)c1c(-c2ccc(SC)cc2)sc2ccc(OC)cc12	none (no result: Lipid droplet) | Jurkat NFkB conf inactive
Cc1ccc(C(=O)N2CCN(CCNC(=O)C(=O)NCc3ccc(Cl)cc3)CC2)cc1	none (no result: H9c2 TAG inh)
COCCn1c(SCC(=O)Nc2sccc2C(N)=O)nnc1-c1ccncc1	none
COc1ccc(S(=O)(=O)Cc2ccc(C(=O)N3CCN(c4cccc(C)c4)C(C)C3)o2)cc1 (stereo unspecified)	Jurkat NFkB inh 60.6 (no result: Lipid droplet) | Jurkat NFkB conf inactive
c1ccc(Nc2nc(-c3ccccc3)ns2)cc1	none (no result: H9c2 TAG inh) | Jurkat NFkB conf inactive
O=C(Nc1ccccc1)c1cc2ccc3ccccc3c2s1	none | Jurkat NFkB conf inactive
O=C(NCc1cccnc1)c1ccc(COc2ccccc2Br)o1	Jurkat NFkB inh 71.7 (no result: H9c2 TAG inh) | Jurkat NFkB conf inactive
CC(OC(=O)C1CC1C)C(=O)Nc1ccc(Cl)cn1 (stereo unspecified)	none (no result: Lipid droplet)
CCOc1ccccc1CN1CCN(Cc2cc(=O)c3ccccc3[nH]2)CC1CCO (stereo unspecified)	Jurkat NFkB inh 51 | Jurkat NFkB conf inactive
O=C(O)c1ccc(-c2ccc(-c3ccccc3)cc2)s1	Jurkat NFkB inh 61 (no result: Gli-Sufu block, H9c2 TAG inh) | Jurkat NFkB conf inactive
O=C(O)Cc1c(C(=O)O)[nH]c2ccc(C(=O)O)cc12	none
COc1cccc(C2C3=C(N=c4s/c(=C\c5ccc(OCC(=O)O)cc5)c(=O)n42)c2ccccc2CC3)c1 (stereo unspecified)	none (no result: H9c2 TAG inh, iPSC survival up)
O=C(Nc1ccc2c(c1)OCCO2)c1ccc2ccccc2n1	none | Jurkat NFkB conf inactive
CCOc1ccc(Cl)cc1-c1cc(C(=O)Nc2ccc(OC)nc2)[nH]n1	none (no result: Gli-Sufu block, Lipid droplet, 697 NFkB inh, Jurkat NFkB inh)
COc1ccc(N(Cc2cc3cc(OC)ccc3[nH]c2=O)S(=O)(=O)c2ccc(NC(C)=O)cc2)cc1	Jurkat NFkB inh 69 (no result: H9c2 TAG inh) | Jurkat NFkB conf inactive
O=C(Nc1cccc2ccccc12)c1csc(COCCO)n1	none (no result: Gli-Sufu block, Lipid droplet, 697 NFkB inh, Jurkat NFkB inh)
O=C1C(=C2SCCCS2)CC/C1=C\c1ccc(F)cc1	none (no result: Lipid droplet)
CC(=O)c1ccc2c(c1)C1C=CCC1C(c1cc3c(cc1Br)OCO3)N2 (stereo unspecified)	Jurkat NFkB inh 80 (no result: Lipid droplet) | Jurkat NFkB conf inactive
Clc1cccc(Cl)c1/C=C/c1nc2ccccc2[nH]1	none (no result: H9c2 TAG inh, Lipid droplet) | Jurkat NFkB conf inactive
O=C(Nc1ccccc1)c1ccc2ccccc2n1	none | Jurkat NFkB conf inactive
COc1ccc(-c2nnc(SCc3ccccc3F)o2)cc1	none | Jurkat NFkB conf inactive
O=C(CN(c1ccccc1)S(=O)(=O)c1ccccc1[N+](=O)[O-])Nc1ccccc1C(=O)N1CCOCC1	none
Cc1ccc2c(c1)Oc1ccc(NC(=O)CCl)cc1C(=O)N2	H9c2 TAG inh 56, Jurkat NFkB inh 64 | Jurkat NFkB conf 51
O=C(CCCn1c(=S)[nH]c2cc3c(cc2c1=O)OCO3)N1CCN(c2ccccc2)CC1	none (no result: Lipid droplet)
O=C(NNC(=O)c1csc(N2CCOCC2)n1)c1ccc(=O)[nH]c1	none (no result: Lipid droplet)
O=[N+]([O-])c1ccccc1C=NN1CCCCCC1	none (no result: Lipid droplet, 697 NFkB inh, Jurkat NFkB inh)
O=c1[nH]c(-c2ccccn2)cc2ccccc12	Jurkat NFkB inh 62 (no result: H9c2 TAG inh, Lipid droplet) | Jurkat NFkB conf inactive
O=C(Nc1ccccc1N1CCCCC1)c1ccc(-c2ccc(Cl)cc2)o1	Jurkat NFkB inh 54 (no result: H9c2 TAG inh) | Jurkat NFkB conf inactive
CS(=O)(=O)N1CCC(C(=O)N2CCc3ccccc3C2)CC1	none (no result: H9c2 TAG inh)
S=C(c1ccc(-c2ccc(Cl)cc2)o1)N1CCCCC1	none (no result: H9c2 TAG inh) | Jurkat NFkB conf inactive
OC(c1cc(-c2ccc(C(F)(F)F)cc2)nc(C(F)(F)F)c1)C1CCCCN1 (stereo unspecified)	Jurkat NFkB inh 52 (no result: H9c2 TAG inh) | Jurkat NFkB conf inactive
CC(C)(C)[C@H](N)C(=O)N[C@H]1CCC2C3CC=C4C[C@@H](O)CC[C@]4(C)C3CC[C@@]21C (stereo partly specified)	Jurkat NFkB inh 61 (no result: Lipid droplet) | Jurkat NFkB conf inactive
O=C(CCCc1ccccc1)c1ccccc1	none (no result: H9c2 TAG inh) | Jurkat NFkB conf inactive
O=S1(=O)C=CC(Nc2cccc(Cl)c2)C1 (stereo unspecified)	Jurkat NFkB inh 50 (no result: H9c2 TAG inh) | Jurkat NFkB conf inactive
CC1(C)Cc2nc3sc4c(=O)n(CC(=O)NCc5ccco5)cnc4c3cc2CO1	Jurkat NFkB inh 50 (no result: H9c2 TAG inh, Lipid droplet) | Jurkat NFkB conf inactive
CCOC(=O)N1CCN(C(=O)CSc2nnc3[nH]c(=O)c(C)c(C)n23)CC1	none (no result: Lipid droplet)
COc1ccc([C@H]2CC(=O)C=C(c3cc(C(F)(F)F)cc(C(F)(F)F)c3)C2)cc1	none (no result: H9c2 TAG inh, Lipid droplet)
O=C(Nc1ccc(-c2nc3cccnc3s2)cc1)c1ccco1	none | Jurkat NFkB conf inactive
CS(=O)(=O)N1CCN(c2ccccc2[N+](=O)[O-])CC1	none
Cc1cc(C)n(CC(C)NCc2cn[nH]c2-c2ccc(C)c(C)c2)n1 (stereo unspecified)	none
NC(=O)c1cc([N+](=O)[O-])ccc1NCc1ccc(C(=O)O)cc1	none (no result: Lipid droplet)
Cc1ccc(N(C)S(=O)(=O)c2ccc3c(c2)NC(=O)C(C)S3)cc1 (stereo unspecified)	none (no result: H9c2 TAG inh)
NC(=S)NN=C(c1ccc(F)cc1)C1CC1	none (no result: Lipid droplet, 697 NFkB inh, Jurkat NFkB inh)
